Experiments:
[1] = molecular target: Cannabinoid receptor 1 (Homo sapiens, UniProt P21554); assay: Agonist activity at human CB1 receptor expressed in CHO cells coexpressing Galpha16 assessed as reduction in forsklin-induced cAMP production incubated for 30 mins by cAMP Hunter assay based […] analysis; format: cell-based; conditions: cho
How it was run: (§1)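 CHO cells expressing human CB1 or CB2 with Gα16, seeded overnight at 37 °C. Test compounds in stimulation buffer with 1 mM IBMX, 0.25% BSA and forskolin, 30 min at 37 °C. Cells lysed, cAMP read by enzyme fragment complementation chemiluminescence kit. Triplicate per dilution. Efficacy relative to CP-55940 reference run twice per plate. EC50 from means.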

[2] = molecular target: Cannabinoid receptor 2 (Homo sapiens, UniProt P34972); assay: Agonist activity at human CB2 receptor expressed in CHO cells coexpressing Galpha16 assessed as reduction in forsklin-induced cAMP production incubated for 30 mins by cAMP Hunter assay based […] analysis; format: functional, cell-based; how it was run: as §1
Cannabinoid receptor 2, sequence (P34972 whole entry): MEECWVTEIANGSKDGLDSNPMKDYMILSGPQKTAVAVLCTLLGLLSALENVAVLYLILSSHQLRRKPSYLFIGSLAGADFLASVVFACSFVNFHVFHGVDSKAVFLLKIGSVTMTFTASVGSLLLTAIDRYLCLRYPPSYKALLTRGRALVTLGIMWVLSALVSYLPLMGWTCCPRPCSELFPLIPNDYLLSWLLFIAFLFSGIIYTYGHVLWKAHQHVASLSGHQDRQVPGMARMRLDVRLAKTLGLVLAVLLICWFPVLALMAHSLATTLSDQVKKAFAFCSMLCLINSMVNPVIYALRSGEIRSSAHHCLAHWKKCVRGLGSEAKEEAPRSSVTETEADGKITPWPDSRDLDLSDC

Cannabinoid receptor 1, sequence (P21554 whole entry, the tested form may be a part): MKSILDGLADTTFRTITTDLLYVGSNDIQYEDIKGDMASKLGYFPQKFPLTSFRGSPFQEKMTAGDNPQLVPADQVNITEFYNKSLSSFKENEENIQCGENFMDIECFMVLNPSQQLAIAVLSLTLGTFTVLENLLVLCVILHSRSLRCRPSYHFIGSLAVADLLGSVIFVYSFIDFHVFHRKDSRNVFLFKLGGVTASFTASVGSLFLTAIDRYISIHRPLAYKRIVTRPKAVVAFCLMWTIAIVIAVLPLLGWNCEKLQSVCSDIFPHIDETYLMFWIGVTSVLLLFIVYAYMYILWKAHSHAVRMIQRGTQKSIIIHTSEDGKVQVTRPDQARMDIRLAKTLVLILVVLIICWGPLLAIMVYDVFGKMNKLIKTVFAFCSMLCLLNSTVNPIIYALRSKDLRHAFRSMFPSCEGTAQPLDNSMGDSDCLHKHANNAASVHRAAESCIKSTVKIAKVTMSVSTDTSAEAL

SMILES	EC50 [1]	EC50 ([2]; cho)	EC50 ([2]; read-out: EC50) [µM]
Cc1c(CC(=O)N2CCCCC2)c2cc(Cl)ccc2n1CCN1CCOCC1	Not Active	Not Active	
Cc1c(CC(=O)N2CCCCC2)c2cc(F)ccc2n1CCN1CCOCC1	Not Active	Not Active	
Cc1c(CCN2CCOCC2)c2cc(Cl)ccc2n1CC(=O)N1CCCC1	Not Active	Not Active	
COc1ccc2c(c1)c(CCN1CCOCC1)c(C)n2CC(=O)NC1CC1	Not Active	Not Active	
Cc1c(CC(=O)NC2CC2)c2cc(F)ccc2n1CCN1CCOCC1	Not Active		4.1
Cc1c(CC(=O)N2CCCC2)c2cc(Cl)ccc2n1CCN1CCOCC1	Not Active	Not Active	
Cc1c(CCN2CCOCC2)c2cc(F)ccc2n1CC(=O)NCc1ccc2c(c1)OCO2	Not Active	Not Active	
Cc1c(CC(=O)NCc2ccc3c(c2)OCO3)c2cc(F)ccc2n1CCN1CCOCC1	Not Active	Not Active	
COc1ccc2c(c1)c(CCN1CCOCC1)c(C)n2CC(=O)NC1CCCC1	Not Active		5.6
Cc1c(CCN2CCOCC2)c2cc(Cl)ccc2n1CC(=O)NC1CC1	Not Active		5.3
Cc1c(CCN2CCOCC2)c2cc(Br)ccc2n1CC(=O)NCc1ccc2c(c1)OCO2	Not Active	Not Active	
Cc1c(CC(=O)N2CCCC2)c2cc(F)ccc2n1CCN1CCOCC1	Not Active	Not Active	
Cc1c(CCN2CCOCC2)c2cc(Cl)ccc2n1CC(=O)NCC1CC1	Not Active		14.3
Cc1c(CCN2CCOCC2)c2cc(F)ccc2n1CC(=O)N1CCCCC1	Not Active	Not Active	
Cc1c(CCN2CCOCC2)c2cc(Br)ccc2n1CC(=O)NC1CCCCC1	Not Active	Not Active	
Cc1c(CCN2CCOCC2)c2cc(Br)ccc2n1C(=O)N1CCCC1	Not Active	Not Active	

SMILES	EC50 [1]	EC50 ([2]; cho)	EC50 ([2]; read-out: EC50) [µM]
Cc1c(CC(=O)NCC2CC2)c2cc(F)ccc2n1CCN1CCOCC1	Not Active		3.1
COc1ccc2c(c1)c(CCN1CCOCC1)c(C)n2CC(=O)N1CCCCC1	Not Active		41.9
Cc1c(CCN2CCOCC2)c2cc(F)ccc2n1CC(=O)NCC1CC1	Not Active		4.2
Cc1c(CCN2CCOCC2)c2cc(Cl)ccc2n1CC(=O)NC1CCCC1	Not Active		16.1
COc1ccc2c(c1)c(CC(=O)NCC1CC1)c(C)n2CCN1CCOCC1	Not Active	Not Active	
COc1ccc2c(c1)c(CC(=O)NCc1ccc3c(c1)OCO3)c(C)n2CCN1CCOCC1	Not Active	Not Active	
Cc1c(CCN2CCOCC2)c2cc(Cl)ccc2n1CC(=O)NCc1ccc2c(c1)OCO2	Not Active	Not Active	
COc1ccc2c(c1)c(CCN1CCOCC1)c(C)n2CC(=O)NCC1CC1	Not Active		> 100
Cc1c(CCN2CCOCC2)c2cc(Br)ccc2n1CC(=O)NC1CC1	Not Active		8.2
Cc1c(CCN2CCOCC2)c2cc(Br)ccc2n1CC(=O)N1CCCCC1	Not Active	Not Active	
Cc1c(CC(=O)NC2CCCC2)c2cc(Cl)ccc2n1CCN1CCOCC1	Not Active		2.7
COc1ccc2c(c1)c(CC(=O)N1CCCCC1)c(C)n2CCN1CCOCC1	Not Active		> 100
COc1ccc2c(c1)c(CC(=O)N1CCCC1)c(C)n2CCN1CCOCC1	Not Active	Not Active	
Cc1c(CCN2CCOCC2)c2cc(Cl)ccc2n1CC(=O)NC1CCCCC1	Not Active	Not Active	
Cc1c(CCN2CCOCC2)c2cc(F)ccc2n1C(=O)N1CCCC1	Not Active	Not Active	

From ChEMBL document CHEMBL4373651, “Indole compounds with N-ethyl morpholine moieties as CB2 receptor agonists for anti-inflammatory management of pain: synthesis and biological evaluation” (Medchemcomm, 2019)
